Source: article PMC6427047 (Cell chemical biology, 2017)

Legend:
8 selected kinases = experiment: Immunoblot validation of kinase degradation in MOLM-14 cells; format: cell-based, Human; settings: pretreatment then 4-hour co-treatment with TL12-186
How it was run: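 MOLM-14 cells were exposed to test compound for 4 h, then lysed. Lysates were cleared by max-speed centrifugation at 4°C for 10 min. Protein was quantified by BCA and normalized. Samples were mixed with LDS sample buffer containing fresh 10% 2-mercaptoethanol and immunoblotted for the target kinases.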

[1] = system: WT and CRBN−/− MOLM-14 and MOLT-4 cells; experiment: 2-day proliferation assays, WT and CRBN−/− cells; format: cell-based, Human; settings: CRBN−/− MOLM-14 and MOLT-4, 2-day
FLT3 = biological target: T1, FLT3 (Homo sapiens, UniProt P36888); experiment: Immunoblot in MOLM-14 cells; format: cell-based
T1 sequence (P36888 610-943 limits assumed): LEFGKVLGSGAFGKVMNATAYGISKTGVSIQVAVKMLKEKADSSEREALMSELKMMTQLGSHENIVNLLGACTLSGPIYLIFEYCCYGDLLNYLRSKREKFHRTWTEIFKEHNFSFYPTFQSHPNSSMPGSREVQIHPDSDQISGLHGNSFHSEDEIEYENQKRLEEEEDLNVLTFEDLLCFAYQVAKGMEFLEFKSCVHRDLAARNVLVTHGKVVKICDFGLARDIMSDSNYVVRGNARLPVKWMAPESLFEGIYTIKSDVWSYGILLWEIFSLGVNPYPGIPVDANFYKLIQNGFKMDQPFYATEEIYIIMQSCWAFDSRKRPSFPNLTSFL

Row | Compound | effect of 4-hour pretreatment on TL12-186-induced kinase degradation (8 selected kinases) | further results
1 | NS(=O)(=O)OC[C@@H]1C[C@@H](n2ccc3c(N[C@H]4CCc5ccccc54)ncnc32)C[C@@H]1O [MLN4924] | reverse the degradation effect of TL12-186 | –
2 | CC(C)S(=O)(=O)c1ccccc1Nc1nc(Nc2ccc(N3CCC(N4CCN(C)CC4)CC3)cc2)ncc1Cl [TL13-87] | – | inhibition of cellular proliferation in CRBN−/− cells [1]: more potent inhibition of cellular proliferation relative to the degrader molecules
3 | CC(C)C[C@H](NC(=O)[C@H](CCc1ccccc1)NC(=O)CN1CCOCC1)C(=O)N[C@@H](Cc1ccccc1)C(=O)N[C@@H](CC(C)C)C(=O)[C@@]1(C)CO1 [carfilzomib] | reverse the degradation effect of TL12-186 | –
4 | CCN(CC)CCCC(C)Nc1ccnc2cc(Cl)ccc12 (centres unmarked) [chloroquine] | – | rescue of TL12-186-induced FLT3 degradation by autophagy inhibition (FLT3): cannot significantly rescue the degradation of FLT3
5 | Nc1cccc2c1C(=O)N(C1CCC(=O)NC1=O)C2=O (centres unmarked) [pomalidomide] | reverse the degradation effect of TL12-186 | –
